Experimental data taken from ChEMBL document CHEMBL1955770, “Inhibition of S/G2 phase CDK4 reduces mitotic fidelity” (J Biol Chem, 2006).
pIC50: −log10 of the molar value. Activity calls are given as the source filed them. The rule behind the calls is not given here.

Legend:
HeLa [1] = assay: Cell cycle arrest in human HeLa cells assessed as accumulation at S phase at 2 uM treated 4 hr and measured 10 hr post double thymidine-synchrony release using propidium iodide staining by FACS analysis (reference value: 1 %); assay type: functional
Procedure, shortened: (§1)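 Cells harvested at set times post-release, fixed in 70% ethanol, stained with 5 μg/ml propidium iodide plus 0.5 mg/ml RNase A, and analysed by flow cytometry. Cell-cycle phase fractions calculated by ModFit.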

SW480 = assay: Toxicity in human SW480 cells at IC50 after 3 days by MTT assay; assay type: cell-based; details: sw480, 72 h
HeLa [2] = assay: Cell cycle arrest at G2 phase in human HeLa cells at 2 uM treated 8 hr and measured 12 hr post-synchrony release using Propidium iodide staining by FACS analysis in presence of p38 MAPK inhibitor SB203580; assay type: functional, cell-based
HeLa [3] = assay: Cell cycle arrest at G2 phase in human HeLa cells at 2 uM treated at early S phase measured after 6-14 hr post thymidine-synchrony release by immunoblot method relative to untreated control
HeLa [4] = assay: Cell cycle arrest at G2 phase in human HeLa cells assessed as decrease in Cyclin A-CDK2 level at 2 uM treated at early S phase measured after 6-14 hr post thymidine-synchrony release by immunoblot method relative to untreated control; assay type: functional, cell-based
MDA-MB-435 = assay: Toxicity in human MDA-MB-435 cells at IC50 after 3 days by MTT assay; assay type: cell-based; details: mda-mb-435, 72 h
[5] = biological target: Insulin-like growth factor 1 receptor (Homo sapiens, UniProt P08069); assay: Inhibition of IGF1R using fluorescent substrate by IMAP assay
Insulin-like growth factor 1 receptor, sequence (P08069 31-736 limits assumed): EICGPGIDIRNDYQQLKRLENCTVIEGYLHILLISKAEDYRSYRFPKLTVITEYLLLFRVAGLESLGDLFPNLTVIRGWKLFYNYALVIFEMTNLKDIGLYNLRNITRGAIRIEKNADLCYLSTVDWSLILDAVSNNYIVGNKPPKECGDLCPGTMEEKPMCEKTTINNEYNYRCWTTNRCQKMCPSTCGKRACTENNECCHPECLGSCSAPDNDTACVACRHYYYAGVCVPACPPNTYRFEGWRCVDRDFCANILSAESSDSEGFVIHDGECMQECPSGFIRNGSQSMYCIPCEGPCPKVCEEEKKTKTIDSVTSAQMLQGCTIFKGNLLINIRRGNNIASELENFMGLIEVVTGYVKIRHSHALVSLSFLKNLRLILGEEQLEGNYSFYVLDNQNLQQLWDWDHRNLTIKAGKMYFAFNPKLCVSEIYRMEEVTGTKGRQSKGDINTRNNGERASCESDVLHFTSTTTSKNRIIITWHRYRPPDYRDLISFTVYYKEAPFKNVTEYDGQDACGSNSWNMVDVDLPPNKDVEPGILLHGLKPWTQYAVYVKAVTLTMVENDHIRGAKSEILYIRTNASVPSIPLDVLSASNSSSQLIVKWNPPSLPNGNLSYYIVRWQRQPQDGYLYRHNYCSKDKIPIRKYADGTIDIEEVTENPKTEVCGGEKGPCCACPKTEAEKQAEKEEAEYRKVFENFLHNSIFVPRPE
Insulin-like growth factor 1 receptor, sequence (P08069 741-1367 limits assumed): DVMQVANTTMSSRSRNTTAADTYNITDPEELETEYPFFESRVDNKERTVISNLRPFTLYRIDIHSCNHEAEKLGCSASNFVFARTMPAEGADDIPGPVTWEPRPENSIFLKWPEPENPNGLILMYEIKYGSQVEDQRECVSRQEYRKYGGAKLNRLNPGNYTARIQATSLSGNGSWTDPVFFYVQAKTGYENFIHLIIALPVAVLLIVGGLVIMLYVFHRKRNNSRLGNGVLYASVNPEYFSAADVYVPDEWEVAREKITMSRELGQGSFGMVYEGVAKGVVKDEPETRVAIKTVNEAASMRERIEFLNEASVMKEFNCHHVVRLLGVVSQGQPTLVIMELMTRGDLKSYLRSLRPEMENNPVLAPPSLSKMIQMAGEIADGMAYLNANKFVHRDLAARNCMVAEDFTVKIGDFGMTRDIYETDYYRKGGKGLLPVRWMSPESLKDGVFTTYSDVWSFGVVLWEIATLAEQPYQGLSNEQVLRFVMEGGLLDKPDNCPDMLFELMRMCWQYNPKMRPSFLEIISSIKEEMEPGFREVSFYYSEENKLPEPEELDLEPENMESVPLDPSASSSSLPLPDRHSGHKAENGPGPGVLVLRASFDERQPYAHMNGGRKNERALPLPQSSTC
Procedure, shortened: (§2)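 Run in-house using IMAP: phosphorylated fluorescent peptide substrate binds preferentially to immobilized metal beads, which quantifies kinase activity. ATP at 3× the Km of each enzyme.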

HeLa [6] = assay: Cell cycle arrest in human HeLa cells assessed as accumulation at G2/M phase at 2 uM treated 2 hr and measured 12 hr post double thymidine-synchrony release using propidium iodide staining by FACS analysis (reference value: 17 %); assay type: functional; procedure, shortened: as §1
HeLa [7] = assay: Cell cycle arrest in human HeLa cells assessed as accumulation at G2/M phase at 2 uM treated 4 hr and measured 12 hr post double thymidine-synchrony release using propidium iodide staining by FACS analysis (reference value: 17 %); assay type: functional; procedure, shortened: as §1
HeLa [8] = assay: Induction of abberent mitosis in human HeLa cells expressing GFP-H2B assessed as low survivin staining cells at 2 uM by immunofluorescence method (reference value: 9%); assay type: functional
[9] = Inhibition of p38 MAPK using fluorescent substrate by IMAP assay; procedure, shortened: as §2
HeLa [10] = assay: Cell cycle arrest at G2 phase in human HeLa cells assessed as time taken to reach peak mitosis at 2 uM treated at early S phase post thymidine-synchrony release by immunoblot method (reference value: 9-10 hrs); assay type: functional
HeLa [11] = assay: Cell cycle arrest in synchronized human HeLa cells assessed as inhibition of cytokinesis at 2 uM by time-lapse microscopy; assay type: functional
[12] = Cell cycle arrest in Rb-competent human SK-MEL-13 cells assessed as accumulation at G2/M phase at 2 uM after 24 hrs by FACS analysis; assay type: functional
Procedure, shortened: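 Ethanol-fixed cells stained with propidium iodide/RNase A, DNA content read by FACS, phase and sub-diploid fractions calculated with ModFit.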

[13] = Cell cycle arrest in human SK-MEL-13 cells assessed as accumulation at G2/M phase at 2 uM treated 1 hr and measured 12 hr post double hydroxyurea-synchrony release using propidium iodide staining by FACS analysis (reference value: 50 %); assay type: functional, cell-based
Procedure, shortened: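 SK-Mel-13 cells synchronized with 2 mM hydroxyurea, then treated with 2 μM CDK4 inhibitor or left untreated 1 h after release. Harvested at indicated times post-release, ethanol-fixed, propidium iodide/RNase stained, and DNA content read by FACS. Proportions of G1, S and G2/M cells derived with ModFit.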

A2058 = assay: Cell cycle arrest in human A2058 cells assessed as time taken to reach peak mitosis at 2 uM treated 1 hr and post double hydroxyurea-synchrony release using propidium iodide staining by FACS analysis; assay type: functional
RKO = assay: Toxicity in human RKO cells at 8 uM by MTT assay; assay type: cell-based
HCT-116 = assay: Cell cycle arrest in Rb-competent human HCT116 cells assessed as […] at IC50 after 24 hrs using BrdUrd staining by FACS analysis (Rvb =38 %); assay type: functional
[14] = Inhibition of JNK using fluorescent substrate by IMAP assay; procedure, shortened: as §2
HeLa [15] = assay: Cell cycle arrest at G2 phase in human HeLa cells assessed as effect on CCNB1 accumulation at 2 uM treated at early S phase measured after 6-14 hr post thymidine-synchrony release by immunoblot method; assay type: functional, cell-based
Procedure, shortened: (§3)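 HeLa cells synchronized by double thymidine block and released, treated with 2 μM inhibitor in early S phase, or left untreated. Harvested at set times after release, lysed in NETN with phosphatase and protease inhibitors, run on SDS-PAGE and immunoblotted for cyclin B1 and phosphotyrosine 15 CDK1/2, with cyclin D3 as loading control. Detection by HRP secondary and ECL.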

HeLa [16] = assay: Induction of abberent mitosis in human HeLa cells expressing GFP-H2B assessed as normal survivin staining cells at 2 uM by immunofluorescence method (reference value: 7%); assay type: functional
HeLa [17] = assay: Cell cycle arrest in human HeLa cells assessed as accumulation at G2/M phase at 2 uM treated 4 hr and measured 8 hr post double thymidine-synchrony release using propidium iodide staining by FACS analysis (reference value: 86 %); assay type: functional; procedure, shortened: as §1
Insulin receptor = Insulin receptor (Homo sapiens, UniProt P06213); assay: Inhibition of insulin receptor using fluorescent substrate by IMAP assay; procedure, shortened: as §2
Insulin receptor, sequence (P06213 28-758 limits assumed): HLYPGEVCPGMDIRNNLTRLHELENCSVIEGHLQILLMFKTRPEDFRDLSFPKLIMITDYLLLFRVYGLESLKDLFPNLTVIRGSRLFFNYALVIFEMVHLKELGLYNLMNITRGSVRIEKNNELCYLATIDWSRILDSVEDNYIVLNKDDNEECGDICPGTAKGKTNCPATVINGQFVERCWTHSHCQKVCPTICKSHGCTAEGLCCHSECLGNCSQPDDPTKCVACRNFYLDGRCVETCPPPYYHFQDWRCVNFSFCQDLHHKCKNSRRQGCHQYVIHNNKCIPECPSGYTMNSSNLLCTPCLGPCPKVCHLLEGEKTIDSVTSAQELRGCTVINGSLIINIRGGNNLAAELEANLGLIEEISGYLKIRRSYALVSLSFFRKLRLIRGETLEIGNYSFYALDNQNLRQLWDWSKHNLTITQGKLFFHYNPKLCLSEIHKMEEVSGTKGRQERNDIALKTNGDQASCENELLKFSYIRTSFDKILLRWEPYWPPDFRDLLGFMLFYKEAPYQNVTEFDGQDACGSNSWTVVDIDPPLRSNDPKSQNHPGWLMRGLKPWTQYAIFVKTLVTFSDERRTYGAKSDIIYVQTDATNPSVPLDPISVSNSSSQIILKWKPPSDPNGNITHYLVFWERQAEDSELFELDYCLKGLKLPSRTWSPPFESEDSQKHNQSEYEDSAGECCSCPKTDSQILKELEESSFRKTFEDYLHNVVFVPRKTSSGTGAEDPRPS
Insulin receptor, sequence (P06213 763-1382 limits assumed): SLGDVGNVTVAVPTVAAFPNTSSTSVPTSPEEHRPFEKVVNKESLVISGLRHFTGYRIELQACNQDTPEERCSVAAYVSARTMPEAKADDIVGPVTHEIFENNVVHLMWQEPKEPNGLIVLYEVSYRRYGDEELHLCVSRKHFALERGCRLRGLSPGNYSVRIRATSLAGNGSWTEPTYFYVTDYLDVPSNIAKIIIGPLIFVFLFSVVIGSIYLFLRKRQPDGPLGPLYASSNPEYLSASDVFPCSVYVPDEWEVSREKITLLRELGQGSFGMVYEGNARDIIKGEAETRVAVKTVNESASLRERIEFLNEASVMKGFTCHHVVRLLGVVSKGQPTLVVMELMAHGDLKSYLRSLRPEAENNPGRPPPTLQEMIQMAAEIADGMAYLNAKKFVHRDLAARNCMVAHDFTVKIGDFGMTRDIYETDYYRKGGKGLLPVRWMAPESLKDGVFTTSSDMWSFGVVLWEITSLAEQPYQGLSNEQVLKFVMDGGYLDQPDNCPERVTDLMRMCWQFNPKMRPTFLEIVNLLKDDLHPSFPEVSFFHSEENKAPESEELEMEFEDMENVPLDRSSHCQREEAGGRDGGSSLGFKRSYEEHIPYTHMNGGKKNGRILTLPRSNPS

HeLa [18] = assay: Decrease in survivin mRNA expression in human HeLa cells at 2 uM measured 8 to 14 hr post thymidine-synchrony release by RT-PCR analysis; assay type: functional, cell-based
Procedure, shortened: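 Survivin mRNA measured by real-time Taqman RT-PCR on TRIzol-extracted RNA from synchronized, treated HeLa samples, with β-actin as reference. Reaction used 600 nM each primer and 200 nM probe. Cycling: 50 °C for 2 min, 95 °C for 10 min, then 40 cycles of 95 °C for 15 s and 60 °C for 1 min. Values are the average of triplicate determinations.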

HeLa [19] = assay: Cell cycle arrest at G2 phase in human HeLa cells assessed as increase in Wee1 level at 2 uM treated at early S phase measured after 8-14 hr post-synchrony release by immunoblot method; assay type: functional, cell-based
HeLa [20] = assay: Cell cycle arrest in synchronized human HeLa cells assessed as delay in mitotic entry at 2 uM by time-lapse microscopy (reference value: 8-9 hrs); assay type: functional
HeLa [21] = assay: Cell cycle arrest in human HeLa cells assessed as accumulation at G1 phase at 2 uM treated 6 hr and measured 8 hr post double thymidine-synchrony release using propidium iodide staining by FACS analysis (reference value: 6 %); assay type: functional
HeLa [22] = assay: Cell cycle arrest at G2 phase in human HeLa cells assessed as delay in phosphotyrosine 15 CDK1 accumulation at 2 uM treated at early S phase measured after 6-14 hr post thymidine-synchrony release by immunoblot method; assay type: functional, cell-based; procedure, shortened: as §3
HeLa [23] = assay: Cell cycle arrest in human HeLa cells assessed as time delay in progression through mitosis at 2 uM treated 2 hr post double thymidine-synchrony release using propidium iodide staining by FACS analysis; assay type: functional; procedure, shortened: as §1

Row | pIC50 [5] | pIC50 [9] | pIC50 [14] | Structure (SMILES) | Activity (HeLa [1]) [%] | Activity (SW480) | Activity (HeLa [2]) | Activity (HeLa [3]) | Activity (HeLa [4]) | Activity (MDA-MB-435) | Activity (HeLa [6]) [%] | Activity (HeLa [7]) [%] | Activity (HeLa [8]) [%] | Time (HeLa [10]) [h] | inhibition at 2 µM (HeLa [11]) [%] | Activity [12] [%] | Activity [13] [%] | Time (A2058) [h] | Activity (RKO) | Activity (HCT-116) [%] | Activity (HeLa [15]) | further results
1 | 4.70 | < 4.00 | < 4.30 | COc1cccc(C(=O)c2sc(Nc3ccc(N4CCN(C(C)C)CC4)cc3)nc2N)c1 | 0 | Toxic | Active | Active | Active | Toxic | 88 | 62 | 18 | 12 | 20 | 19 | 77 | 10 | Toxic | 20 | inactive | Activity (HeLa [16]): 23%; Activity (HeLa [17]): 91%; pIC50 (Insulin receptor): 4.62; Activity (HeLa [18]): Active; Activity (HeLa [19]): Active; Time (HeLa [20]): 11 h; Activity (HeLa [21]): 7%; Activity (HeLa [22]): Active; Time (HeLa [23]): 4 h
2 | 4.66 | 4.54 | < 4.30 | CN1CCN(c2ccc(Nc3nc(N)c(C(=O)c4ccc5c(c4)OCCO5)s3)cc2)CC1 | 0 | Toxic | Active | Active | Active | Toxic | 88 | 62 | 18 | 12 | 20 | 19 | 77 | 10 | Toxic | 20 | inactive | Activity (HeLa [16]): 23%; Activity (HeLa [17]): 91%; pIC50 (Insulin receptor): 4.15; Activity (HeLa [18]): Active; Activity (HeLa [19]): Active; Time (HeLa [20]): 11 h; Activity (HeLa [21]): 7%; Activity (HeLa [22]): Active; Time (HeLa [23]): 4 h
